According to article PMC4256430 (Journal of immunology (Baltimore, Md. : 1950), 2010):
“Also recorded” adds a separate entry of the source. Like-named read-outs stand apart in the source and are kept apart here. No end group written: not given here.

Legend:
[1] = system: IL-1β–induced Gr1^+ cell recruitment, WT and Fpr2^−/− mice; assay: IL-1β–induced air pouch, Gr1^+ cell; type: in vivo, mouse; conditions: 4 h; for inhibition of IL-1β-promoted Gr1^+ cell recruitment, WT: Ac2–26 dose-dependent, LXA4 and Cpd43 at anti-inflammatory doses, n = 6, p < 0.01
[2] = system: ERK phosphorylation in peritoneal Mϕs (WT and Fpr2^−/−); assay: ERK phosphorylation in Mϕs; type: cell-based, mouse; conditions: concentration range, 10 min at 37°C, n = 3; for ERK phosphorylation, Fpr2^−/− Mϕs: Fpr2^−/− Mϕs compared with WT
Procedure, shortened: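 Peritoneal macrophages from WT littermates and Fpr2−/− mice were equilibrated 30 min in Glutamax DMEM with penicillin/streptomycin, then exposed to ligand concentration ranges for 10 min at 37°C. Lysates underwent SDS-PAGE and PVDF transfer. Blots were probed overnight for phospho-p44/42 and total p44/42 (each 1:1000), with HRP anti-rabbit and ECL detection. Read-out was the phospho-/total ERK ratio, from three distinct cultures (Mann-Whitney U).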

[3] = system: FPR2/ALX; conditions: ref [32]; cited from earlier work
[4] = system: Fpr2; conditions: cited from earlier work
[5] = system: all FPRs; conditions: in vitro experimental settings; ref [33]; cited from earlier work
[6] = system: Fpr2; type: binding, mouse; conditions: WT Mϕs; [125I]-labeled W-peptide
Procedure, shortened: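 Primary peritoneal macrophages (10 × 10^6 cells/ml in PBS with Ca2+/Mg2+) were incubated with [125I]W-peptide tracer for 1 h on ice. Excess unlabeled W-peptide defined nonspecific binding; specific binding was calculated as total minus nonspecific. Cells were collected on GF/C filters by vacuum filtration and washed three times with ice-cold 10 mM Tris-HCl. Bound counts were read on a γ-counter. The experiment was repeated three times.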

[7] = system: Mϕs (WT and Fpr2^−/−); assay: Mϕ chemotaxis; type: cell-based, mouse; conditions: 120 min, 37°C, 5-μm pores; for Mϕ chemotaxis, Fpr2^−/− compared with WT: Fpr2^−/− Mϕs, for fMLP at concentrations >1 μM
Procedure, shortened: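 Macrophages were either bone-marrow-derived (5 d in 20% FCS/30% L929-conditioned DMEM) or peritoneal cells elicited by Biogel (harvested 4 d after i.p. 2% P-100). Cells were suspended at 4 × 10^6/ml in RPMI 1640 with 0.1% BSA. 10^5 cells were placed above 5-μm polycarbonate filters, with stimuli below, for 120 min at 37°C/5% CO2. Migrated cells were quantified by 4 h alamarBlue fluorescence (ex 530–560, em 590 nm) against a macrophage standard curve. Three experiments, each in quadruplicate.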

[8] = system: fpr1^−/− mice; conditions: ref [42]; cited from earlier work
[9] = system: zymosan-elicited Gr1^+ cell influx, WT and Fpr2^−/− mice; assay: Zymosan-induced peritonitis, Gr1^+ cell recruitment; type: in vivo, mouse; conditions: 1 mg i.v. −10 min, zymosan 1 mg i.p., 4 h, n = 6, NS, mean ± SEM
Procedure, shortened: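 Peritonitis was induced in WT and Fpr2−/− mice with zymosan A, 1 mg i.p. in 0.5 ml PBS. Test protein (1 mg) was given i.v. 10 min before zymosan. Cavities were lavaged at 4 h with PBS containing 25 U/ml heparin and 0.3 mM EDTA. Gr1+ cell influx was quantified by Turk's differential counts and flow cytometry, with percentage of events multiplied by total count per cavity.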

CC(C)c1c(NC(=O)Nc2ccc(Cl)cc2)c(=O)n(-c2ccccc2)n1C [Cpd43]
effect on IL-1β-promoted cell recruitment, Fpr2^−/− ([1]; Fpr2^−/− mice, i.v., air pouch): ineffective | inhibition of IL-1β-promoted Gr1^+ cell recruitment, WT ([1]; WT mice, i.v., air pouch): 50–75% | ERK phosphorylation, WT Mϕs [2]: concentration-dependent rapid phosphorylation of ERK | FPR2/ALX agonism [3]: selective nonpeptidic FPR2/ALX agonist

CCCCC[C@H](O)/C=C/C=C\C=C\C=C\[C@@H](O)[C@@H](O)CCCC(=O)O [LXA4, lipoxin A4]
effect on IL-1β-promoted cell recruitment, Fpr2^−/− ([1]; Fpr2^−/− mice, i.v., air pouch): ineffective | inhibition of IL-1β-promoted Gr1^+ cell recruitment, WT ([1]; WT mice, i.v., air pouch): 50–75% | activation of Fpr2 ([4]; ref [23]): known to be activated

C[C@@H]1C[C@H]2[C@@H]3CCC4=CC(=O)C=C[C@]4(C)[C@@]3(F)[C@@H](O)C[C@]2(C)[C@@]1(O)C(=O)COP(=O)([O-])[O-].[Na+].[Na+] [dexamethasone, dexamethasone 21-phosphate disodium salt]
efficacy in air pouch, Fpr2^−/− mice ([1]; Fpr2^−/− mice, dexamethasone 0.5 mg/kg i.v. −1 h, IL-1β 20 ng): reduced efficacy | Gr1^+ cell infiltrate into air pouch, WT ([1]; WT mice, dexamethasone 0.5 mg/kg i.v. −1 h, IL-1β 20 ng): significantly reduced

Ac-AMVSEFLKQAWIENEEQEYVVQTVK [Ac2–26]
activation of FPRs [5]: known to activate all FPRs

WKYMVm [W-peptide]
ERK phosphorylation, Fpr2^−/− Mϕs [2]: absent | ERK phosphorylation, WT Mϕs [2]: concentration-dependent rapid phosphorylation of ERK | binding sites revealed by Scatchard plot [6]: both high- and low-affinity binding sites | ligand activity / affinity at Fpr2 ([4]; high-affinity ligand, ref [30]): high-affinity ligand for Fpr2

formyl-Met-Leu-Phe [fMLP]
concentration for optimal Mϕ chemotaxis ([7]; mean of three experiments in quadruplicate): 1 µM | Mϕ chemotaxis, Fpr2^−/− compared with WT [7]: attenuated significantly

B1: SAA: serum amyloid A, purchased from PeproTech (protein, UniProt P0DJI8 19-122, looked up)
Serum amyloid A-1 protein: RSFFSFLGEAFDGARDMWRAYSDMREANYIGSDKYFHARGNYDAAKRGPGGAWAAEVITDARENIQRFFGHGAEDSLADQAANEWGRSGKDPNHFRPAGLPEKY
Mϕ chemotaxis, Fpr2^−/− compared with WT [7]: absent | Mϕ chemotaxis, WT ([7]; WT Mϕs): promoted consistently | effect on IL-1β-promoted cell recruitment, Fpr2^−/− ([1]; Fpr2^−/− mice, i.v., air pouch): did not share this response | increase in number of cells recruited by IL-1β over control ([1]; WT mice, i.v., air pouch, control values of 3.0 ± 0.4 × 10^6 per cavity): 1.5 fold | ERK phosphorylation, Fpr2^−/− Mϕs [2]: unchanged; also recorded: retained; also recorded: not diminished | activation of Fpr2 ([4]; ref [22]): known to be activated

B2: hrAnxA1: GST-tagged human recombinant annexin A1, produced in Escherichia coli (protein, UniProt P04083 2-346, looked up)
Annexin A1: AMVSEFLKQAWFIENEEQEYVQTVKSSKGGPGSAVSPYPTFNPSSDVAALHKAIMVKGVDEATIIDILTKRNNAQRQQIKAAYLQETGKPLDETLKKALTGHLEEVVLALLKTPAQFDADELRAAMKGLGTDEDTLIEILASRTNKEIRDINRVYREELKRDLAKDITSDTSGDFRNALLSLAKGDRSEDFGVNEDLADSDARALYEAGERRKGTDVNVFNTILTTRSYPQLRRVFQKYTKYSKHDMNKVLDLELKGDIEKCLTAIVKCATSKPAFFAEKLHQAMKGVGTRHKALIRIMVSRSEIDMNDIKAFYQKMYGISLCQAILDETKGDYEKILVALCGGN
modifications: GST tag
anti-migratory action in fpr1^−/− mice [8]: a high proportion of the anti-migratory action of hrAnxA1 is retained | inhibition of PMN accumulation in air pouch, Fpr2^−/− mice ([1]; Fpr2^−/− mice, i.v. −10 min, IL-1β 20 ng, NS): 25–30% | inhibition of PMN accumulation in air pouch, dose dependence ([1]; WT mice, i.v. −10 min, IL-1β 20 ng): dose-response inhibition | reduction of Gr1^+ cell content in peritoneal fluids, Fpr2^−/− [9]: −5 ± 12%
